ChEMBL document CHEMBL4725350, “2-Oxaadamant-1-yl Ureas as Soluble Epoxide Hydrolase Inhibitors: In Vivo Evaluation in a Murine Model of Acute Pancreatitis” (J Med Chem, 2020)
Values after ≈ are worked out from the molar mass of the structure shown. Active and inactive are the calls of the source. The calls are words filed in the database; no cut-off is given here.

Columns and labels:
THLE-2 = experiment: Cytotoxicity against human THLE-2 cells assessed as reduction in cell viability measured after 72 hrs by ATPlite assay; format: cell-based; details: thle-2, 72 h, read-out: LC50 (the source's name)
How it was run: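 THLE-2 cells were grown in BEGM with 0.7 μg/mL phosphoethanolamine, 0.5 ng/mL EGF and 10% FBS, plated at 10,000 cells/well and left to adhere for 24 h. Cells were exposed to 0–100 μM final (1% DMSO) for 72 h at 37 °C, 5% CO2.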

[1] = Stability in mouse liver microsomes assessed as parent compound remaining measured after 60 mins in presence of NADPH by LC-MS/MS analysis; format: ADME, Microsome; details: read-out: Stabilty
How it was run: (§1)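 Compound is incubated at 37 °C with human, mouse or rat liver microsomes in 50 mM phosphate buffer pH 7.4. […] Samples at 0–60 min are quenched into acetonitrile; percent parent remaining at 60 min is reported. Testosterone is the positive control.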

physchem = details: 1% DMSO/99% PBS buffer solution
AR-42J cell line [2] = experiment: Protection against cerulein-induced pancreatic damage in rat AR42J cells assessed as reduction in CHOP mRNA level at 60 uM preincubated for 1 hr followed by cerulein addition and measured after 8 hrs by Trisure-reagent based RT-PCR analysis; format: functional, cell-based; details: time 9.0 hrs
How it was run: (§2)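 Rat pancreatic acinar AR42J cells are exposed to 10 nM cerulein with or without inhibitor co-incubation at 60 μM. IL-6, TNF-α, CHOP and TRB3 mRNA levels are measured and compared with control and cerulein-only cells. Mean ± SEM, n = 5 per group.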

[3] = molecular target: T1, Bifunctional epoxide hydrolase 2 (Rattus norvegicus, UniProt P80299); experiment: Inhibition of recombinant rat soluble epoxide hydrolase using CMNPC as substrate preincubated for 5 mins followed by substrate addition and measured at 30 secs interval for 10 mins by fluorescence assay
T1 sequence (P80299 whole entry): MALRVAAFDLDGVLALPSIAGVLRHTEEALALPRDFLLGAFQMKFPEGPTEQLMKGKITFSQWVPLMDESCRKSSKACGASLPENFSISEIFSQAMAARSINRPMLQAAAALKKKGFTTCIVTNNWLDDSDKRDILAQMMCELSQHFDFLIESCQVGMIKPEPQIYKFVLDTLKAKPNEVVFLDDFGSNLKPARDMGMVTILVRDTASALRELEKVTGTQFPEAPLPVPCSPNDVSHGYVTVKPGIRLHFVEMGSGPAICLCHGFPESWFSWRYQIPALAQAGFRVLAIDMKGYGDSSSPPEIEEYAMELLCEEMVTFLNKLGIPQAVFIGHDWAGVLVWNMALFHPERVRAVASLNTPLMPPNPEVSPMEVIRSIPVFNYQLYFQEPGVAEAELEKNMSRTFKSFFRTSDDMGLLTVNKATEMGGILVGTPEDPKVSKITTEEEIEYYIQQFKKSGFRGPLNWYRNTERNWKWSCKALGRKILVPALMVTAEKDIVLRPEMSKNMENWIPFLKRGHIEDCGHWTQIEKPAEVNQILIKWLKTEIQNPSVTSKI
How it was run: (§3)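 Purified recombinant enzyme was preincubated with inhibitor (0.4–100,000 nM final) for 5 min at 30 °C in 100 mM sodium phosphate, pH 7.4, with 0.1 mg/mL BSA and 1% DMSO. CMNPC was added at 5 μM final. 6-Methoxynaphthaldehyde fluorescence (ex 330/em 465 nm) was read every 30 s for 10 min. IC50 values are averages of three replicates.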

AR-42J cell line [4] = experiment: Protection against cerulein-induced pancreatic damage in rat AR42J cells assessed as reduction in TRB3 mRNA level at 60 uM preincubated for 1 hr followed by cerulein addition and measured after 8 hrs by Trisure-reagent based RT-PCR analysis; format: functional, cell-based; details: time 9.0 hrs; how it was run: as §2
[5] = Stability in rat liver microsomes assessed as parent compound remaining measured after 60 mins in presence of NADPH by LC-MS/MS analysis; format: ADME, Microsome; details: read-out: Stabilty; how it was run: as §1
[6] = molecular target: Voltage-gated inwardly rectifying potassium channel KCNH2 (Homo sapiens, UniProt Q12809); experiment: Inhibition of human ERG at 10 uM
[7] = Cytotoxicity against human PBMC assessed as reduction in cell viability measured after 72 hrs by ATPlite assay; details: read-out: LC50 (the source's name)
[8] = molecular target: T2, Bifunctional epoxide hydrolase 2 (Mus musculus, UniProt P34914); experiment: Inhibition of recombinant mouse soluble epoxide hydrolase using CMNPC as substrate preincubated for 5 mins followed by substrate addition and measured at 30 secs interval for 10 mins by fluorescence assay; how it was run: as §3
T2 sequence (P34914 whole entry): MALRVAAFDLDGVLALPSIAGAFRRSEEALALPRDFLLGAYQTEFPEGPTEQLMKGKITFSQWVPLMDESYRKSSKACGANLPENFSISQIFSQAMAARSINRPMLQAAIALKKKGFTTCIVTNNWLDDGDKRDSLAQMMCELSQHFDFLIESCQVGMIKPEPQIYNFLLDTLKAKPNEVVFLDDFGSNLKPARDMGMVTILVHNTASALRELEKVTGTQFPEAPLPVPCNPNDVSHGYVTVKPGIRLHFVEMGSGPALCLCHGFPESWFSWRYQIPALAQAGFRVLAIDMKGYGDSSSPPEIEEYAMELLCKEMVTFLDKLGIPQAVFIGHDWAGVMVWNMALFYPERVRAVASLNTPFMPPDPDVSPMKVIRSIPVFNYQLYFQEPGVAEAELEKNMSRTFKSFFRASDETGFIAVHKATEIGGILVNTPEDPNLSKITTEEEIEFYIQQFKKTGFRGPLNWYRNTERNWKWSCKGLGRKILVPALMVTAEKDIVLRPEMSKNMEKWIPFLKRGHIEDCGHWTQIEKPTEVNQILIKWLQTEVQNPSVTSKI

AR-42J cell line [9] = experiment: Protection against cerulein-induced pancreatic damage in rat AR42J cells assessed as reduction in IL-6 mRNA level at 60 uM preincubated for 1 hr followed by cerulein addition and measured after 8 hrs by Trisure-reagent based RT-PCR analysis; format: functional, cell-based; details: time 9.0 hrs; how it was run: as §2
AR-42J cell line [10] = experiment: Protection against cerulein-induced pancreatic damage in rat AR42J cells assessed as reduction in TNF-alpha mRNA level at 60 uM preincubated for 1 hr followed by cerulein addition and measured after 8 hrs by Trisure-reagent based RT-PCR analysis; format: functional, cell-based; details: time 9.0 hrs; how it was run: as §2
[11] = Tmax in CD-1 mouse at 1 mg/kg, ip measured up to 24 hrs by LC-MS analysis; format: ADME, organism-based; details: in vivo
How it was run: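 Single dose, 1 mg/kg, given to mice intravenously or intraperitoneally. Parameters are taken from the plasma concentration–time profile: T1/2, Tmax, Cmax, C0 (iv only), AUClast, AUCINF_obs, Vz and Cl. Bioavailability is derived from ip versus iv exposure.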

[12] = Stability in human liver microsomes assessed as parent compound remaining measured after 60 mins in presence of NADPH by LC-MS/MS analysis; format: ADME, Microsome; details: read-out: Stabilty; how it was run: as §1
[13] = Selectivity ratio of inhibition of recombinant human CYP3A4 to IC50 for inhibition of recombinant mouse soluble epoxide hydrolase using DBF as substrate

Sequence of Voltage-gated inwardly rectifying potassium channel KCNH2 (Q12809 whole entry): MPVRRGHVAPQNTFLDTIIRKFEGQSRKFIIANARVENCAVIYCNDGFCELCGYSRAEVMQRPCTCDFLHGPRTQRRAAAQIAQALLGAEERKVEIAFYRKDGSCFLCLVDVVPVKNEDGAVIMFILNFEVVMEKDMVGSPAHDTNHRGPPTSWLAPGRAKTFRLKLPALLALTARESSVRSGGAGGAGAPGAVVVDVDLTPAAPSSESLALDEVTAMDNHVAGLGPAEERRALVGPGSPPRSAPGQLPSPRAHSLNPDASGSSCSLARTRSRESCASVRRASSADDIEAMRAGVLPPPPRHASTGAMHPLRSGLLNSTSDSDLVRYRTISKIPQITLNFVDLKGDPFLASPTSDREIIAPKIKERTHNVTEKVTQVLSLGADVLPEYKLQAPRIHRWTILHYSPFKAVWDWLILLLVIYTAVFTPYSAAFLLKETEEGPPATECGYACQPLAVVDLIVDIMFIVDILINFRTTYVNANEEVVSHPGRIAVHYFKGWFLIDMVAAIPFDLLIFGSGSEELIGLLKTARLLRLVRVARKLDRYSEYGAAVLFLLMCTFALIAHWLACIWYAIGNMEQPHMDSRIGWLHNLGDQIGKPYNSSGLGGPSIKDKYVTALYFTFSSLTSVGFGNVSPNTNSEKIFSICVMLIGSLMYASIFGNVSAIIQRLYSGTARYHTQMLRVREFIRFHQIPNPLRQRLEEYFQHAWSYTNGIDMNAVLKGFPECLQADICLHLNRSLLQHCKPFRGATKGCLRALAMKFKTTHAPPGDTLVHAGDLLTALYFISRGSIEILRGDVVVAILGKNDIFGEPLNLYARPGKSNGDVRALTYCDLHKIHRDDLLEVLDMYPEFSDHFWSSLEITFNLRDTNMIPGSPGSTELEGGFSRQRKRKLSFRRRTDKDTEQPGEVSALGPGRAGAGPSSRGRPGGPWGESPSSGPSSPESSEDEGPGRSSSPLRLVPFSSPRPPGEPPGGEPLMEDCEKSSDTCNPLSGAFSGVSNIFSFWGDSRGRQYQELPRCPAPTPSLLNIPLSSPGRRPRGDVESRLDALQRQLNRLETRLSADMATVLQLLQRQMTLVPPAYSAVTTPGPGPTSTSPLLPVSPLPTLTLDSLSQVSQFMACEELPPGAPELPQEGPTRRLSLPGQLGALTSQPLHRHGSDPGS

CC(C)S(=O)(=O)N1CCC(NC(=O)NC23CC4CC(CC(C4)O2)C3)CC1
CC50 (THLE-2): > 100000 nM
remaining at 1 h [1]: 63.9%
solubility kinetic at 2 h (physchem): 34 µM (≈ 13.1 µg/mL)
Activity (AR-42J cell line [2]): Active
IC50 [3]: 1.9 nM
Activity (AR-42J cell line [4]): Active
remaining at 1 h [5]: 63.9%
inhibition (INH) [6]: Not Active
CC50 [7]: > 20000 nM
IC50 [8]: 79.1 nM
Activity (AR-42J cell line [9]): Active
Activity (AR-42J cell line [10]): Active
Tmax [11]: 9.6 min
remaining at 1 h [12]: 72.7%

CC(=O)N1CCC(NC(=O)NC23CC4CC(CC(C4)O2)C3)CC1
CC50 (THLE-2): > 100000 nM
Selectivity ratio [13]: > 100
remaining at 1 h [1]: 80.5%
solubility kinetic at 2 h (physchem): 59 µM (≈ 19 µg/mL)
Activity (AR-42J cell line [2]): Active
IC50 [3]: 3.3 nM
Activity (AR-42J cell line [4]): Active
remaining at 1 h [5]: 85.1%
inhibition (INH) [6]: Not Active
CC50 [7]: > 20000 nM
IC50 [8]: 92.3 nM
Activity (AR-42J cell line [9]): Active
Activity (AR-42J cell line [10]): Active
remaining at 1 h [12]: 88.8%
